# High-throughput results (PubChem BioAssay)
# This is a sample that favours compounds with a hit; in the whole collection about 4.9% have one here.
# STAT1 act: increases IFN-gamma driven STAT1 reporter signal. activation (% of control), % at 5.5 µM. AID 932. NIH 3T3 STAT1-luciferase reporter, luminescence; 100% = IFN-gamma alone, no compound. 200,000 compounds, 2.6% hits;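 active = activation above the screen-wide mean activation plus 3 SD, cut at about 130% in these data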;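 note: raw ratio to IFN-gamma control signal so 100% means no change and 0% no light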
# STAT3 activator: increases IL-6 driven STAT3 reporter signal | 190,000 compounds, 0.91% hits | activation (% of control), % at 5.6 µM | U3A cells, IL-6 STAT3-luciferase reporter, luminescence; 100% = signal with IL-6 EC80 alone;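 active = activation above the screen-wide mean of compound activation plus 3 SD, cut at about 130% in these data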;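 note: 0% = background luminescence of wells with medium and substrate only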
#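 System – human U3A cells carrying STAT3-luciferase construct · Probe or stimulus – Interleukin-6, 33 ng/mL · Schedule – compound 1 h, then IL-6 6 h at 37 °C · Signal – luminescence from STAT3-driven luciferase reporter · Evaluation – percent of IL-6-only median luminescence · Benchmarks – IL-6-only high control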
# APP 5'UTR act: APP 5'UTR luciferase reporter activation | 190,000 compounds, 1% hits | activation, % at 2 µM | SH-SY5Y APP 5'UTR luciferase reporter, luminescence; zero percent = DMSO vehicle wells | AID 1276;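 active = activation above a set limit, based on mean plus 3 SD of controls, cut at about 140% in these data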
# STAT1 blocker: inhibitors of IFN-gamma induced STAT1 signaling | NIH 3T3 STAT1-luciferase reporter, luminescence | inhibition, % at 5.5 µM | 200,000 compounds, 0.35% hits | AID 920;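 active = inhibition above a set limit, the mean inhibition across all tested compounds plus 3 SD, cut at about 34% in these data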;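 note: 0% = IFN-gamma with DMSO and 100% = IFN-gamma with 300 µM nifuroxazide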
# NF-kB neuron act: NF-kB expression increase, human neuronal cells; NF-kB reporter expression; active compounds read high; fold change at 12.5 µM; 190,000 compounds, 1.6% hits; AID 1239; in the data active = fold change above about 3.3
# STAT3 inh: reduces IL-6 driven STAT3 reporter signal; U3A cells, IL-6 STAT3-luciferase reporter, luminescence; host cell line lacks STAT1; inhibition, % at 5.5 µM; 190,000 compounds, 0.89% hits; AID 862;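 active = inhibition above the mean inhibition across all screened compounds plus 3 SD, cut at about 44% in these data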;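 note: 0% = DMSO only wells and 100% = 100 µM nifuroxazide control wells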
# * = called active by the depositor; . = no result shown.
SMILES,STAT1 act,STAT3 activator,APP 5'UTR act,STAT1 blocker,NF-kB neuron act,STAT3 inh
Clc1ccc2nc(CSc3nc4ccccc4o3)cn2c1,120,87,72,-22,3.1,19
Cc1cc(C(=O)COC(=O)c2cc(O)c3ccccc3c2O)c(C)n1CC1CCCO1 (stereo not drawn),94,146*,-8,5,1,-44
CN(C)C(=O)c1ccc(COc2ccccc2Br)o1,132*,95,76,-33,2.2,7
CC(Nc1nc(N2CCNCC2)nc2ccccc12)c1ccccc1 (stereo not drawn),113,92,5,-14,1.2,16
COc1ccc(Nc2nc(-c3cc4cccc(OC)c4oc3=O)cs2)cc1,92,75,24,8,1.3,30
Cn1c(C(C#N)C(=O)Cc2cccc3ccccc23)nc2ccccc21 (stereo not drawn),102,102,11,-3,1.2,4
CCOc1ccc(-c2nc(-c3cccnc3)no2)cc1,140*,68,129,-44,6.8*,37
CC(=O)Nc1ccc(S(=O)(=O)Oc2cccc(/C=N/N=C3/NC(=O)C(CC(=O)O)S3)c2)cc1 (stereo not drawn),97,98,0,0,1.1,8
FC(F)(Cl)c1nnc2ccc(Cl)nn12,99,110,16,-1,1.4,0
O=[N+]([O-])c1cccc(N/N=C/c2cccc(O)c2O)c1,108,93,-35,-9,2.5,10
CCOC(=O)c1sc(NC(=O)c2ccc3ncsc3c2)nc1C,148*,74,83,-50,2,32
CN(Cc1cccnc1)C(=O)CNC(=O)c1ccc(Cl)cc1Cl,104,102,5,-5,1,0
CN(C)S(=O)(=O)c1ccc(C(=O)Nc2ccc(Cl)cc2)cc1,110,89,-3,-11,1.2,22
CCC(=O)N1CCN(c2ccc(NC(=O)c3ccc4c(c3)OCCO4)cc2)CC1,122,108,25,-26,.,-3
CCOC(=O)N1CCN(C(=O)c2ccc3c(c2)sc2nc(-c4ccccc4)cn23)CC1,145*,94,82,-49,0.44,10
NNC(=O)c1cccc(COc2ccc3c(c2)CCC3)c1,46,19,39,60*,2.9,95*
CCC(C)[C@H](NC(=O)NCCCn1ccnc1)C(=O)OC (stereo partly drawn),104,99,-18,-5,0.89,-1
O=C(/C=C/c1ccc2c(c1)OCO2)Nc1nc(-c2ccc(F)cc2)cs1,92,100,9,9,1.3,0
CC1N(C)c2cc(NC(=O)c3ccco3)ccc2C1(C)C (stereo not drawn),143*,109,113,-47,0.27,-5
O=C(NCC(=O)N(c1cccnc1)C(C(=O)NC1CCCC1)c1ccc(F)cc1)c1ccco1 (stereo not drawn),98,99,-21,1,1.1,7
Nc1cc2sc(-c3ccc(C(=O)O)cc3)nc2cc1Cl,107,71,103,-8,3.1,36
O=C(O)c1cccc(NC(=O)c2cccc(S(=O)(=O)N3CCc4ccccc4C3)c2)c1,97,96,-2,2,1.1,7
Cc1cc(=O)oc2ccc(OCC(=O)N3CCC(C)CC3)cc12,99,135*,7,1,0.49,-35
Cc1cccc(NC(=O)Nc2cccc(C)n2)n1,111,91,18,-12,1.5,15
Cc1ccc(C)c(S(=O)(=O)NC(C)C(=O)Nc2ccc(-c3nc4ccccc4s3)cc2)c1 (stereo not drawn),131*,105,55,-35,1.1,2
SMILES,STAT1 act,STAT3 activator,APP 5'UTR act,STAT1 blocker,NF-kB neuron act,STAT3 inh
Cc1ccn2cc(-c3ccc(NS(=O)(=O)c4ccccc4)cc3)nc2c1,130*,91,7,-34,1.2,13
CCCCCc1c(O)nc(SCCN2CCOCC2)[nH]c1=O,104,99,1,-6,1,4
CC1CCN(C(=S)NCCc2ccccc2)CC1,124,113,95,-26,3.4*,-7
c1csc(CNc2ncnc3sccc23)c1,77,49,-3,25,.,66*
COC(=O)c1ccccc1NC(=O)c1noc2c1CCCC2,113,101,-4,-12,0.95,5
COc1ccc(N(CCCN2C(=O)c3cccc4cccc(c34)C2=O)C(=O)c2ccncc2)cc1,130*,113,4,-34,0.9,-14
CC(=O)n1cc(-c2ccncc2)c2ccccc21,105,92,-46,-5,0.86,10
